The results in this text go back to ChEMBL document CHEMBL4196022, “Alkynyl-containing phenylthiazoles: Systemically active antibacterial agents effective against methicillin-resistant Staphylococcus aureus (MRSA)” (Eur J Med Chem, 2018).

Values after ≈ are worked out from the molar mass of the structure shown. Active and inactive are the calls of the source.

By Papp is commonly meant the rate of passage across a membrane or cell layer, normalised by area and donor concentration. One may read the EC50 as the midpoint of the concentration-response curve. In general, MIC refers to the smallest concentration in the dilution series that meets the test's criterion for growth inhibition. Low readings indicate inhibition by little substance, high ones a need for much substance.

Series [1] in a line: Apparent permeability from apical to basolateral side in human Caco2 cells at 10 uM after 60 mins by LC-MS/MS analysis. The note with it: caco-2, 1 h. Format: ADME, cell-based. The essentials: (§1)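 Caco-2 monolayers were seeded at 1 × 10^5 cells/cm2 and differentiated for three weeks. Test article was at 10 μM (1% DMSO) in HBSS-MES pH 6.5 or HBSS-HEPES pH 7.4 and added to the donor side. Incubation ran 60 min (A→B) or 40 min (B→A), and receiver buffer was analysed by LC/MS/MS. Lucifer yellow and fluorescein checked monolayer integrity. Efflux ratio = Papp(B→A)/Papp(A→B).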
In general terms: Caco-2 cells form a polarised layer with tight junctions and transporters.

Series [2] can be described thus: Apparent permeability from basolateral to apical side in human Caco2 cells at 10 uM after 60 mins by LC-MS/MS analysis. The series is classed as ADME, cell-based. The note with it: caco-2, 1 h.
Series [3] is described as follows: Efflux ratio of apparent permeability in human Caco2 cells at 10 uM after 60 mins by LC-MS/MS analysis. Format: ADME, cell-based. The note with it: caco-2, 1 h. The essentials:
as §1

Series [4] is described as follows: Induction of proton motive force collapse in Escherichia coli inverted membrane vesicle in presence of ATP-driven PMF generation system by ACMA-based fluorescence assay. Format: functional, cell membranes. The essentials:
(§2)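 E. coli inverted membrane vesicles had proton motive force generated either by ATP or by succinate/O2. PMF collapse was followed as a dose response to give EC50, with CCCP as the reference uncoupler.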

Series [5] is described as follows: Induction of proton motive force collapse in Escherichia coli inverted membrane vesicle in presence of succinate/O2-driven PMF generation system by ACMA-based fluorescence assay. Format: functional, cell membranes. The essentials:
as §2

Series [6] concerns Staphylococcus aureus. In words: Antibacterial activity against vancomycin-resistant Staphylococcus aureus VRS12 after 20 hrs by broth microdilution assay. The series is classed as functional. The note with it: VRS12, 20 h. The essentials:
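Broth microdilution per CLSI in cation-adjusted Mueller Hinton broth. Compounds serially diluted, in triplicate. Incubation at 37 °C for at least 20 hours. MIC taken as the lowest concentration with no visible bacterial growth.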
A general note: Dilution methods test growth across graded concentrations, often in twofold steps.

For series [7], the system named is Staphylococcus aureus. In words: Bactericidal activity against methicillin resistant vancomycin-resistant Staphylococcus aureus VRS12 up to 18 hrs by broth microdilution assay. Format: functional. The note with it: VRS12, 18 h, read-out: MBC99.9. The essentials: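 MBC set up from the MIC plates. Aliquots from wells with no growth spotted onto tryptic soy agar and incubated at 37 °C for at least 18 hours. MBC taken as the lowest concentration giving 99.9% inhibition of bacterial growth.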

In series [8] the test system is Staphylococcus aureus. Description: Bactericidal activity against methicillin-resistant Staphylococcus aureus NRS123 (USA400) at 4 times MIC after 24 hrs by time kill assay. Format: functional, organism-based.
The test system of series [9] is Staphylococcus aureus. In words: Antibacterial activity against methicillin-resistant Staphylococcus aureus NRS123 (USA400) infected in mouse J774 cells at 4 ug/ml after 24 hrs. Format: functional, organism-based. The essentials: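 J774 macrophages grown in DMEM with 10% FBS at 37 °C, 5% CO2. Infected with USA400 at MOI ~100:1 for 1 h, then washed with gentamicin 50 μg/mL. Treated in triplicate wells for 24 h, washed with gentamicin again and lysed with 0.1% Triton X-100. Lysate plated on tryptic soy agar for 18–22 h; CFU/mL counted.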

Series [10] relates to Staphylococcus aureus. In words: Antibacterial activity against methicillin-resistant Staphylococcus aureus USA300 infected in Caenorhabditis elegans AU37 assessed as reduction in bacterial burden at 20 ug/ml after 18 hrs relative to control. The series is classed as functional. The essentials:
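L4-stage C. elegans AU37 infected on USA300 lawns for 6 h and washed with M9 buffer. 25–30 worms per well exposed to 20 μg/mL for 18 h, in triplicate. Worms then lysed and plated on TSA with 5 μg/mL nalidixic acid for 17 h at 37 °C. CFU per worm expressed as % reduction versus PBS.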

As to `CNC(=C[N+](=O)[O-])NCCSCc1ccc(CN(C)C)o1` [RANITIDINE], the figures for the Papp in series [1] and in series [2] were 0.27 ×10⁻⁶ cm/s and 1.71 ×10⁻⁶ cm/s, respectively. For the same molecule, the Ratio in [3] is 6.3.

For the molecule `N#CC(C#N)=NNc1cccc(Cl)c1` [CARBONYL CYANIDE M-CHLOROPHENYLHYDRAZONE], the EC50 came to 470 nM in series [4] and 210 nM in series [5].

As for `CN[C@H](CC(C)C)C(=O)N[C@H]1C(=O)N[C@@H](CC(N)=O)C(=O)N[C@H]2C(=O)N[C@H]3C(=O)N[C@H](C(=O)N[C@H](C(=O)O)c4cc(O)cc(O)c4-c4cc3ccc4O)[C@H](O)c3ccc(c(Cl)c3)Oc3cc2cc(c3O[C@@H]2O[C@H](CO)[C@@H](O)[C@H](O)[C@H]2O[C@H]2C[C@](C)(N)[C@H](O)[C@H](C)O2)Oc2ccc(cc2Cl)[C@H]1O` [VANCOMYCIN], inhibition of growth against Staphylococcus aureus [6] (MIC) required 16 µg/mL (≈ 11 µM). Besides, in the series on Staphylococcus aureus [7], the MBC is 256 µg/mL (≈ 177 µM). Moreover, the outcome in the series with Staphylococcus aureus [8] and in the series on Staphylococcus aureus [10] was Active. In the series with Staphylococcus aureus [9], the outcome was inactive.
